The text below walks through data of PubChem BioAssay AID552 (SRMLSC, 2006).

About 10 (0.05%) of roughly 20,000 compounds were called active. This is one part of a sample in which actives are shown more often than they occur. Unmarked numbers belong to inactive results. Rule as the data show it: active = inhibition above about 40%; inactive = the rest. Where a SMILES comes first, the peptide text is derived from it. [ ]: non-standard residue; d: D form. ξ: configuration not given here. ξV = CC(C)C(N)C(=O)O

The assay can be described thus: antibacterial activity on E. coli BW25113 – strain BW25113 wild type, absorbance readout, primary screen (AID 552).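 Also: bacteria exposed to compound for 20 hours at 37 °C.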 The conditions noted are these: E. coli BW25113 growth inhibition, OD600; at 10 µM; hits give high values. The gist of the method: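 Material: bacterial strain in a whole-cell growth screen; Amount: inoculum from a 1:1000 dilution of a 1.5 h subculture; Buffer or medium: LB plus kanamycin 50 µg/mL; Dosing: one dose, 10 µM final; Times: compound exposure of 20 h at 37 °C; Measured by: absorbance at 615 nm as a measure of bacterial growth.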
For the compound `O=C(CCOc1ccccc1)NCc1ccccc1`, the inhibition is 14.8%.

In the case of `COc1cc(C2C(C#N)=C(C)NC3=C2C(=O)CC(C)(C)C3)ccc1O` (stereo not given), the inhibition was 5.23%.

Regarding `COC(=O)Nc1c(C)n(C)n(-c2ccccc2)c1=O`, the inhibition was -2.62%.

`CC(C)Cc1ccc(S(=O)(=O)N2CCN(C(=O)c3ccco3)CC2)cc1`: the inhibition is -19.7%.

For the compound `O=C(C1CCCO1)N(Cc1ccccc1)c1ccccc1` (stereo not given), the inhibition was -16.8%.

For the compound `Cc1cc(Cl)ccc1N1C(=O)CC(SCCC(=O)O)C1=O` (stereo not given), the inhibition was 0.27%.

For `Cc1cc(NC(=O)CN2CCC(O)(c3cccc(F)c3)CC2)no1`, the inhibition was -0.42%.

Turning to `Cc1ccc(S(=O)(=O)NCc2nc3ccccc3c(=O)n2N)cc1`, the inhibition is -21.5%.

`CCOC(=O)CC1C(=O)NCCN1C(=O)COc1ccc(Br)cc1C` (stereo not given): the inhibition was -24.8%.

As to `CCc1nnc(NC(=O)c2ccc(S(=O)(=O)NC3CCCCC3)cc2)s1`, the inhibition was -3.77%.

As to `Cc1ccc(C(=O)NCC2CCCO2)o1` (stereo not given), the inhibition is -6.23%.

Turning to `CCOC(=O)c1cnc2sccn2c1=O`, the inhibition is -15.3%.

Take `CSc1ccc(S(=O)(=O)Nc2cccc(F)c2)cc1`: the inhibition was -8.18%.

`CC(=O)N1C(=O)C2(Nc3ccccc3N2)c2ccccc21`: the inhibition is 7.24%.

As to `CC(=O)NC(C(=O)NCC(N)=O)C(C)C` (stereo not given) (Ac-[ξV]-Gly-NH2), the inhibition is 7.41%.

As for `O=C(O)[C@@H]1CCCN1c1ncnc2sc3c(c12)CCC3`, the inhibition was 5%.

In the case of `COc1ccc(CSc2nc(N3CCOCC3)c3c(c2C#N)CC(C)(C)OC3)cc1`, the inhibition was -19.4%.

As to `O=C(Cn1nnc(-c2ccc(CN3CCOCC3)cc2)n1)NC1CCCCC1`, the inhibition is -1.75%.

With `O=C(O)C1CC=C(Cl)CC1C(=O)NCc1ccccc1` (stereo not given), the inhibition was -2.5%.

Take `CCCOc1ccc(NC(=O)C2CCCNC2=O)cc1` (stereo not given): the inhibition was -30.8%.

On to `O=S(=O)(N1CCOCC1)N1CCN(c2ccccc2F)CC1`, for which the inhibition is -11.7%.

For the compound `O=C(COc1ccc(F)cc1)N(CC1=CCS(=O)(=O)C1)c1ccccc1`, the inhibition is -20.6%.

For the compound `CCOC(=O)N1CCN(CC(=O)c2c(C)[nH]c3ccccc23)CC1`, the inhibition was 8.75%.

With `CCOC(=O)COc1ccc(Cl)cc1C1NC(=O)NC(C)=C1C(C)=O` (stereo not given), the inhibition is -10.9%.

For `COCCCn1c(CCC(=O)O)ccc1-c1ccc(F)cc1`, the inhibition is -9.43%.

For `C=CCNC(=O)CSc1nc2sc(C)c(C)c2c(=O)[nH]1`, the inhibition was -0.815%.

In the case of `COc1ccccc1C(=O)n1nc(-c2ccccc2)nc1N`, the inhibition was -5.43%.

`CCCOc1ccccc1-c1nc(SCCC(=O)O)n[nH]1`: the inhibition is -18.4%.

With `COc1ccc(-c2cc3ccc(OCc4nn[nH]n4)cc3oc2=O)cc1`, the inhibition was -2.44%.

Take `CC1=C(C(=O)Nc2ccccc2)C(c2cccs2)C(C#N)=C(SCC#N)N1` (stereo not given): the inhibition was 7.71%.

Turning to `CCOC(=O)CSc1nnc(CNC(=O)c2cccs2)n1-c1cc(OC)ccc1OC`, the inhibition was 6.52%.

Turning to `COc1ccccc1NC1=NC2(CCCC2)N=C(N)N1`, the inhibition was 5.8%.

Regarding `CC(C)C[C@H](NC(=O)[C@@H]1O[C@H]1C(=O)O)C(=O)NCCCCN=C(N)N`, the inhibition was -3.4%.

As for `O=C(Nc1ccccc1N1CCCCC1)c1cccc(F)c1`, the inhibition is 0.18%.

Regarding `CC(C)(C)C(=O)CCN1C(=O)C2(OCCO2)c2ccccc21`, the inhibition was 11.1%.

Regarding `CCC(Oc1ccccc1)C(=O)NCc1cccnc1` (stereo not given), the inhibition was -21.9%.

Turning to `Cc1cc(C)c2c(n1)nn1c(N3CCN(c4cccc(Cl)c4)CC3)cc(C)nc21`, the inhibition is -4.02%.

Regarding `CC(=O)Nc1ccc(S(=O)(=O)Nc2cccc(NC(=O)C(C)(C)C)c2)cc1`, the inhibition was -16.1%.

On to `O=C(CSc1nc2ccccc2o1)N1CCN(c2ccccc2)CC1`, for which the inhibition was -25.4%.

Turning to `Cc1cc2c(cc1C)NC(c1ccccn1)C1=C(CC(C)(C)CC1=O)N2` (stereo not given), the inhibition is -18.9%.

In the case of `CCCCNC(=O)c1ccccc1NC(=O)c1ccccc1N(C)S(C)(=O)=O`, the inhibition was -21%.

For `Cc1nonc1NC(=O)c1ccccc1Br`, the inhibition is -2.2%.

As to `Cc1noc(C)c1CSc1nc2cc(S(=O)(=O)N3CCOCC3)ccc2o1`, the inhibition is -3.26%.

In the case of `Cc1cc(C)nc(SCc2nnc(SCC(=O)Nc3ncc(C)s3)n2Cc2ccco2)n1`, the inhibition was -3.82%.

Turning to `COCCn1c(CN(Cc2ccccc2)Cc2ccccc2)nc2c1c(=O)n(C)c(=O)n2C`, the inhibition was 12.3%.

`C/C(N)=C(\C#N)C(=O)NCCc1ccccn1`: the inhibition was -3.41%.

For `CCn1c(SCC(=O)Nc2nccs2)nnc1-c1ccncc1`, the inhibition was -9.46%.

Turning to `CC1=C(C(=O)OC2CCCCC2)C(c2cccnc2)n2ncnc2N1` (stereo not given), the inhibition is -3.82%.

For `Cc1ccc(SCCN2C(=O)NC(C)(C)C2=O)cc1`, the inhibition is 4.35%.

Consider `O=C(c1cccnc1NCc1ccccc1)N1CCOCC1`, for which the inhibition was 4.48%.

With `COCCOC(=O)C1=C(C)NC(=O)CC1c1cc2c(cc1Br)OCO2` (stereo not given), the inhibition was -1.9%.

As for `Cc1occc1C(=O)Nc1nnc(C2CCCCC2)s1`, the inhibition is 0.21%.

In the case of `CN(C)CCNC(CC(=O)Nc1ccc(Cl)c(Cl)c1)C(=O)O` (stereo not given), the inhibition is -14.6%.

On to `CCOC(=O)CSc1nnc(-c2ccncc2)o1`, for which the inhibition is -0.95%.

As to `Cc1cccc(C(=O)Nc2ccc(CC(=O)O)cc2)c1`, the inhibition was -0.63%.

As for `COc1cc(NS(=O)(=O)c2ccccc2)ccc1-n1nc(C)cc1C`, the inhibition is -15.6%.

For the compound `O=C(Cc1nn[nH]n1)NCCC1=CCCCC1`, the inhibition was 17.3%.

In the case of `CN1C(C)(C)CC(NC(=O)CCC(=O)NC2CC(C)(C)N(C)C(C)(C)C2)CC1(C)C`, the inhibition is -21%.

Turning to `O=c1ccc2cc(S(=O)(=O)N3CCN(c4ccccc4)CC3)ccc2o1`, the inhibition is -12.1%.

In the case of `O=C1CSC(c2cccc(F)c2)N1c1ccccc1F` (stereo not given), the inhibition was 6.64%.
